Experimental data collected from several papers.
Each line is one published result; the experiments were not run side by side.
PIK3CD: Phosphatidylinositol 4,5-bisphosphate 3-kinase catalytic subunit delta isoform (PIK3CD, Homo sapiens, UniProt O00329)

Cc1cc(O)c(-c2ccc([C@@H](C)CN(C)C)cc2)c2c1[nH]c(=O)c1sccc12
inhibition (PIK3CD; enzyme activity, inhibitor; 0.1 µM): -6.12%

CC(C)S(=O)(=O)c1ccc2nccc(Nc3ccc4sc(C5CCCC5)nc4c3)c2c1
activity vs control (Phosphatidylinositol 4,5-bisphosphate 3-kinase catalytic subunit delta isoform, with p85 (PIK3CD, Homo sapiens, UniProt O00329); enzyme activity, inhibitor; 1 µM): 91%

C=CC(=O)N1CCC([C@@H]2CCNc3c(C(N)=O)c(-c4ccc(Oc5ccccc5)cc4)nn32)CC1
inhibition (PIK3CD; enzyme activity, inhibitor; 1 µM): 11%

CCCCC(=O)Nc1ccc(-c2ccc3ncn(CCC)c(=O)c3c2)cn1
remaining binding (PIK3CD; binding, competition with immobilised ligand; 0.5 µM): 100%

COc1ccc2[nH]c3c4[nH]c5ccc(OC)cc5c4c4c(c3c2c1)C(=O)NC4=O
remaining binding (PIK3CD; binding; 1 µM): 64%

CO[C@@H]1[C@H](N(C)C(=O)c2ccccc2)C[C@H]2O[C@]1(C)n1c3ccccc3c3c4c(c5c6ccccc6n2c5c31)C(=O)NC4
inhibition (PIK3CD; enzyme activity, inhibitor; 1 µM): 0%

C[C@H]1CC[C@H](n2c3cnccc3c3cnc(Nc4ccc5c(n4)CCN(C(=O)CO)C5)nc32)CC1
remaining signal (PIK3CD; cell-free assay; 1 µM): 87%

C1=C/COCc2cc(ccc2OCCN2CCCC2)Nc2nccc(n2)-c2cccc(c2)COC/1
remaining binding (PIK3CD; binding; 0.1 µM): 30%

C#Cc1cc(-c2cc(Nc3nc(N[C@@H](C)c4ccc(F)cn4)ncc3Cl)n[nH]2)ccc1C=O
inhibition (PIK3CD; enzyme activity, inhibitor; 0.2 µM): 29.3%
